# From PubChem BioAssay
# Hits are enriched below; roughly 3.3% of the tested compounds scored in any of these assays.
# m5-HT2A agonist – activates the mouse 5-HT2A serotonin receptor | P35363 | CHO-K1 mHTR2A beta-arrestin complementation, luminescence; percent of 30 µM serotonin response | activation, % at 7.6 µM | actives 0.66% (n = 360,000) | AID 624169;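 active = activation above a run cutoff, the mean activation of all tested compounds plus 3 SD, cut at about 14% in these data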
# Lipid droplet – hepatic lipid droplet formation modulation | inhibition, % at 6.5 µM | actives 0.4% (n = 240,000) | AML12 mouse hepatocytes, oleate lipid droplets, BODIPY imaging;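 active = lipid droplet intensity inhibited by at least 50%, with more than 500 cells counted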
#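 Assay system: AML12 mouse liver cells | Compound dosing: One dose, 6.5 µM compound | Read-out basis: Droplet intensity reduction, % inhibition | Measured by: Fluorescence imaging, 20x objective, two fields per well | Schedule: Overnight treatment with compound plus oleate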
# Arrestin-AP2 inh – inhibitors of human beta-arrestin and AP2 interaction; AID 504490; FITC-arrestin peptide / GST-AP2 beads, flow cytometry; AP2 beta2 appendage carries R879A mutation; actives 0.31% (n = 340,000); inhibition, % at 10 µM;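 active = inhibition above a set limit, near 3 SD of compounds lacking own fluorescence, cut at about 54% in these data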
#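 System: GST-AP2 R879A bound to glutathione beads, E. coli-expressed. Also added: 50 nM FITC-arrestin peptide. Schedule: compound with beads 12 min RT, then probe 1 h RT. Signal: bead flow cytometry, FITC channel. Read-out basis: percent response.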
# PfM18AAP inh-1 – PfM18AAP enzyme inhibition. inhibition, % at 7.35 µM. recombinant PfM18AAP, H-Glu-NHMec fluorogenic cleavage. actives 1.2% (n = 290,000);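 active = inhibition above the campaign mean inhibition over all tested compounds plus 3 SD, cut at about 28% in these data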
# NRP1-CendR mod – alters CendR peptide binding to human NRP-1; FAM-RPARPAR peptide binding to NRP-1, fluorescence polarization; AID 602438; actives 0.85% (n = 360,000); O14786; inhibition, % at 25 µM;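 active = inhibition or corrected inhibition above about 18%, plus a signal ratio from 0.5 to 1.5, limit read from the data, passing the limit was not always enough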
# HGIII-sPLA2 inh – Inhibits HGIII-sPLA2 liposome hydrolysis, primary screen. Q9NZ20. QFRET BODIPY PC-A2 liposome hydrolysis, fluorescence. inhibition, % at 12.2 µM. actives 0.56% (n = 370,000). AID 743126;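 active = inhibition above mean plus 3 SD of compounds lying within the high and low control bounds, cut at about 19% in these data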
# PfM18AAP inh-2 – PfM18AAP inhibition, confirmation; shares compounds with PfM18AAP inh-1; recombinant PfM18AAP, H-Glu-NHMec fluorogenic cleavage; inhibition, % at 7.35 µM; actives 28% (n = 2,400);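 active = mean inhibition over replicate wells above the hit cutoff set for the earlier primary screen, cut at about 29% in these data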
# CTSL1 counter – Cathepsin L (human) inhibition, confirmation; purified cathepsin L1, Z-Leu-Arg-MCA fluorescence; shares compounds with PfM18AAP inh-1; inhibition, % at 5.96 µM; AID 2178; 2,400 tested, under 10 active;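 active = average inhibition across replicates above the hit cutoff set in the earlier primary screen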
# Target sequence (P07711 whole entry, looked up): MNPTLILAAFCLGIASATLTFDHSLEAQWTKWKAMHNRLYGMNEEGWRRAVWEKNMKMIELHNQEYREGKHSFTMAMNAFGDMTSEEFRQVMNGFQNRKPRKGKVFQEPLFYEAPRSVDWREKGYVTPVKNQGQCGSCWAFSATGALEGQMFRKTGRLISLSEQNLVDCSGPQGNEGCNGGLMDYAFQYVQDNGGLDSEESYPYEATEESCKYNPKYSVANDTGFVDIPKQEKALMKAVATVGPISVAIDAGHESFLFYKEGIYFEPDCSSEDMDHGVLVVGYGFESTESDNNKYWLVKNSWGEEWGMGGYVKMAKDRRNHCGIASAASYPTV
# A number is an active result; – = inactive; · = not tested or not shown.
SMILES,m5-HT2A agonist,Lipid droplet,Arrestin-AP2 inh,PfM18AAP inh-1,NRP1-CendR mod,HGIII-sPLA2 inh,PfM18AAP inh-2,CTSL1 counter
COC(=O)[C@]12C[C@H](CC(=O)N3CCN(C(=O)c4ccco4)CC3)C(=O)N(CCC3=CCCCC3)C1=C[C@H](C(C)(C)C)O[C@@H]2C,·,·,·,·,·,–,·,·
Cc1ccc(C)c(Cn2c3ccccc3c3cnn(CC(=O)NCCCN4CCOCC4)c(=O)c32)c1,–,–,–,–,–,–,·,·
CSc1cccc(NC(=S)NN/C(=N/S(=O)(=O)c2ccccc2)N2CCCC2)c1,·,·,·,·,·,–,·,·
COc1ccc(/C=C/S(=O)(=O)NCc2ccc(F)cc2)c(CNC(=O)OC(C)(C)C)c1,·,·,·,·,·,–,·,·
CC1=C(C(=O)O)N2C(=O)C(NC(=O)c3ccccc3Cl)C2SC1 (stereo not given),–,–,–,34,–,–,–,–
O=C1CC(N2CCN(c3ccc(O)cc3)CC2)C(=O)N1c1ccc2c(c1)OCO2 (stereo not given),–,–,–,31.9,–,–,–,–
CC(C)(C)c1cc[n+](-c2[nH]c(=O)sc2/C=N/NC([S-])=Nc2ccccc2)cc1,–,–,–,35.0,53.7,–,–,–
Cc1ccc(Nc2nc(-c3ccc(O)c(O)c3)cs2)nc1,·,–,·,63,·,–,43,–
O=C(CSc1ncn[nH]1)Nc1ccccc1C(=O)O,–,·,–,44,–,–,–,–
O=C1CSC(=S)N1N=Cc1ccc2c(c1)OCO2,–,·,–,·,–,–,·,·
CC(C)c1ccc(O)c(N)c1,–,–,–,–,–,–,·,·
O=c1c2ccccc2c(=O)n(Cc2ccccc2)n1Cc1ccccc1,–,–,–,–,–,–,·,·
O=C(O)CCOc1ccc2c(c1)OCCO2,–,–,–,63,–,–,–,–
Cc1nnc(N/N=C/c2cc([N+](=O)[O-])c(N3CCC(C)CC3)cc2N2CCC(C)CC2)n1N,–,–,–,50.1,–,–,–,–
Clc1ccc(OCCOCCNCc2ccccc2)cc1Cl,–,–,–,–,–,–,·,·
COc1ccc(NC(=O)COC(=O)Cn2nnc3ccccc32)cc1,–,–,–,–,–,–,·,·
O=C1c2ccc([N+](=O)[O-])cc2NC(c2ccco2)N1/N=C/c1ccco1 (stereo not given),–,–,–,40,–,–,–,–
COCCCNc1nc2c([nH]1)c(=O)[nH]c(=O)n2C,–,·,–,–,–,–,·,·
COc1ccc(Cl)cc1Cn1c(C)c(C(=O)N(C)Cc2ccc(F)cc2)sc1=O,–,·,·,·,–,–,·,·
COC(=O)C1=C(C)N(C)C(=NCc2ccc(OC)cc2)NC1c1cccc(Cl)c1 (stereo not given),·,·,·,·,·,–,·,·
CCCCCCOc1ccc(C(=O)n2cnc(N)n2)cc1,–,–,–,44.0,–,–,40.8,–
Cn1c(CCc2ccccc2)n[nH]c1=S,–,–,–,–,–,–,·,·
COCCNC(=O)NC1(C(F)(F)F)Oc2ccc(Cl)cc2O1 (stereo not given),–,·,–,83,–,–,61,–
CNC(=S)NNC(=O)c1cccs1,–,–,–,38,–,–,–,–
CCOC(=O)c1c(-c2ccc(OC)cc2)csc1/N=C/C1=C(O)CCCC1=O,–,–,–,37,–,–,–,–
SMILES,m5-HT2A agonist,Lipid droplet,Arrestin-AP2 inh,PfM18AAP inh-1,NRP1-CendR mod,HGIII-sPLA2 inh,PfM18AAP inh-2,CTSL1 counter
COc1ccc(C2CC(=O)C=C(NCCC(C)C)C2)cc1 (stereo not given),–,–,–,–,–,–,·,·
O=C(C1CCCO1)N1CCN(C(=S)Nc2ccc(Br)cc2)CC1 (stereo not given),–,–,–,–,–,–,·,·
CCCCOP(=O)(c1ccc(N(C)C)cc1)C(O)c1ccc(N(C)C)cc1 (stereo not given),–,–,–,34.1,–,–,–,–
COc1ccc(CCN2CCC(CN3C(=S)NC[C@@H]3Cc3ccccc3)CC2)cc1OC,·,·,·,·,·,–,·,·
Cc1ccccc1CN1CCCCC(NC(=O)C(C)(C)C)C1=O (stereo not given),·,·,·,·,·,–,·,·
Cc1ccccc1NC(=S)C1=C(O)c2sccc2N(C)S1(=O)=O,–,–,–,33,–,–,–,–
NS(=O)(=O)c1ccc(Nc2nc(-c3ccc(O)cc3O)cs2)cc1,–,–,–,41,–,–,39,–
O=C(Nc1ccccc1C(=O)O)c1ncn[nH]1,–,·,–,77,–,–,58,–
